Two compounds from publication PMC5976445 (Journal of inorganic biochemistry, 2018) can be followed below.

Like-named read-outs stand apart in the source and are kept apart here.

Assay [1] deals with CYP101D1 (UniProt Q2GB12). The assay is described as follows: ITC. Background: In ITC the heat of successive injections is recorded.
The target of assay [2] is CYP101D1 (UniProt Q2GB12). Kind of assay: ITC. The source holds these as a separate data set.
Assay [3] deals with CYP101D1 (UniProt Q2GB12). Kind of assay: ITC. This is another data set of the same source.
For assay [4], the target named is CYP101D1 (UniProt Q2GB12). The assay is described as follows: ITC. The source holds these as a separate data set.
In assay [5] the target is T1, CYP101D1 (Novosphingobium aromaticivorans, UniProt Q2GB12).
T1 sequence (Q2GB12 1-421): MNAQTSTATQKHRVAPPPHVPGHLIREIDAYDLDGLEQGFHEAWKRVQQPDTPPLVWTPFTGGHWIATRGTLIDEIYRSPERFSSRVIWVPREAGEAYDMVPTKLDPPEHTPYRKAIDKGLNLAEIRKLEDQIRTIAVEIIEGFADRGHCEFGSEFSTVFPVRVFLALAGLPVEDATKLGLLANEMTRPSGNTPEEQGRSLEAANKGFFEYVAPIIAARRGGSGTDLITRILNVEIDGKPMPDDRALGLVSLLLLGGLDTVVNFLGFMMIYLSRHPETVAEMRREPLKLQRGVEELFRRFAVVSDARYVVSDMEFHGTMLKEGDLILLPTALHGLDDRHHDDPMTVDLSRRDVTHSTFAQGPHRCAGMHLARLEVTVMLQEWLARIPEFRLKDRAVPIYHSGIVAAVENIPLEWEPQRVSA
The assay is described as follows: isothermal titration calorimetry. Format: binding. A digest of the protocol:
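CYP101D1, expressed His-tagged in E. coli BL21(DE3), Ni-IMAC purified, thrombin-cleaved and gel-filtered. ITC at 25°C in 50 mM potassium phosphate without reducing agents. Either 600 μM–1 mM test compound was titrated into 40–50 μM CYP101D1, or 2 mM redox partner into 50 μM CYP101D1 (±1 mM camphor). 18 × 2 μL injections, 150 s apart, 750 rpm. Corrected for dilution enthalpy. 3–5 runs.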

What is called Kd is the free concentration of one partner at which half of the binding sites on the other are occupied at equilibrium, for simple one-to-one binding. Low readings indicate higher affinity, high ones lower affinity. Take Arx (natural protein): the Kd amounted to 97.7 µM in assay [1], 94.8 µM in assay [2], 41.1 µM in assay [3] and 43.3 µM in assay [4]. Further, the dH was -18.2 kcal/mol in assay [2] and -12.1 kcal/mol in assay [3].
The compound `CC1(C)[C@@H]2CC[C@@]1(C)C(=O)C2` [D-camphor] showed a Kd in assay [5] of 14.9 µM. This lies in the double-digit micromolar range.
